In ChEMBL document CHEMBL4422636, “Investigation of the structural requirements for N-methyl-D-aspartate receptor positive and negative allosteric modulators based on 2-naphthoic acid” (Eur J Med Chem, 2019):
pEC50, pIC50: −log10 of the molar value. Active and inactive are the calls of the source. No cut-off for these calls is given here.

Legend:
[1] = molecular target: Glutamate receptor ionotropic, NMDA 2A (Rattus norvegicus) (UniProt Q00959); assay: Allosteric modulation of rat GluN2A expressed in Xenopus laevis oocytes assessed as L-glutamate/glycine-induced current response at 100 uM at holding potential -60 mV by two-electrode voltage clamp method relative to L-glutamate/glycine; type: cell-based
Summary of the method: (§1)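 GluN1a with one GluN2 subunit; RNAs mixed 1:1–3 molar, 15–30 ng total injected into Xenopus oocytes, which were held in ND-96 at 17°C for 1–5 days. TEVC at −60 mV in 116 mM NaCl, 2 mM KCl, 0.3 mM BaCl2, 5 mM HEPES, pH 7.4. […] Reported as % of agonist-alone response, mean ± s.e.m., n≥4.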

[2] = molecular target: Glutamate receptor ionotropic, NMDA 2B (Rattus norvegicus) (UniProt Q00960); assay: Allosteric modulation of rat GluN2B expressed in Xenopus laevis oocytes assessed as L-glutamate/glycine-induced current response at 100 uM at holding potential -60 mV by two-electrode voltage clamp method relative to L-glutamate/glycine; type: cell-based; summary of the method: as §1
[3] = molecular target: Glutamate receptor ionotropic, NMDA 2C (Rattus norvegicus) (UniProt Q00961); assay: Allosteric modulation of rat GluN2C expressed in Xenopus laevis oocytes assessed as L-glutamate/glycine-induced current response at 100 uM at holding potential -60 mV by two-electrode voltage clamp method relative to L-glutamate/glycine; type: cell-based; summary of the method: as §1
[4] = molecular target: Glutamate receptor ionotropic, NMDA 2D (Rattus norvegicus) (UniProt Q62645); assay: Allosteric modulation of rat GluN2D expressed in Xenopus laevis oocytes assessed as L-glutamate/glycine-induced current response at 100 uM at holding potential -60 mV by two-electrode voltage clamp method relative to L-glutamate/glycine; type: cell-based; summary of the method: as §1
[5] = molecular target: T1, Glutamate NMDA receptor; Grin1/Grin2c (Rattus norvegicus) (UniProt P35439+Q00961); assay: Negative allosteric modulation of rat GluN1/GluN2C expressed in Xenopus laevis oocytes assessed as inhibition of 300 uM glutamate/glycine-induced current response at 30 uM at -60 mV holding potential by two-electrode voltage clamp method; type: cell-based
[6] = molecular target: T1, Glutamate NMDA receptor; Grin1/Grin2c (Rattus norvegicus); assay: Negative allosteric modulation of rat GluN1/GluN2C expressed in Xenopus laevis oocytes assessed as inhibition of 10 uM glutamate/glycine-induced current response at 30 uM at -60 mV holding potential by two-electrode voltage clamp method; type: cell-based
[7] = Solubility of the compound at 100 uM; type: physicochemical
Summary of the method: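 Compounds were inspected for visible precipitation at the concentrations used in the oocyte assays.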

[8] = molecular target: T2, Glutamate NMDA receptor; Grin1/Grin2a (Rattus norvegicus, UniProt P35439+Q00959); assay: Negative allosteric modulation of rat GluN1/GluN2A expressed in Xenopus laevis oocytes assessed as inhibition of L-glutamate/glycine-induced current response at holding potential -60 mV by two-electrode voltage clamp method; type: cell-based
Summary of the method: (§2)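 Oocytes injected with GluN1a plus GluN2A, 2B, 2C or 2D RNA (1:1–3 molar, 15–30 ng total) and kept in ND-96 at 17°C for 1–5 days. TEVC at −60 mV in HEPES-buffered NaCl/KCl/BaCl2 saline, pH 7.4. […] Curves were fitted to give EC50/IC50 and maximal potentiation or inhibition, mean ± s.e.m.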

[9] = molecular target: Glutamate NMDA receptor; Grin1/Grin2a (Rattus norvegicus) (UniProt P35439+Q00959); assay: Negative allosteric modulation of rat GluN1/GluN2A expressed in Xenopus laevis oocytes assessed as inhibition of L-glutamate/glycine-induced current response at holding potential -60 mV by two-electrode voltage clamp method relative to untreated control; type: cell-based; set-up: concentration or dose not given beside the values; summary of the method: as §2
[10] = molecular target: T3, Glutamate NMDA receptor; Grin1/Grin2b (Rattus norvegicus, UniProt P35439+Q00960); assay: Negative allosteric modulation of rat GluN1/GluN2B expressed in Xenopus laevis oocytes assessed as inhibition of L-glutamate/glycine-induced current response at holding potential -60 mV by two-electrode voltage clamp method; type: cell-based; summary of the method: as §2
[11] = molecular target: Glutamate NMDA receptor; Grin1/Grin2b (Rattus norvegicus) (UniProt P35439+Q00960); assay: Negative allosteric modulation of rat GluN1/GluN2B expressed in Xenopus laevis oocytes assessed as inhibition of L-glutamate/glycine-induced current response at holding potential -60 mV by two-electrode voltage clamp method relative to untreated control; type: cell-based; set-up: concentration or dose not given beside the values; summary of the method: as §2
[12] = molecular target: T4, Glutamate NMDA receptor; Grin1/Grin2c (Rattus norvegicus, UniProt P35439+Q00961); assay: Negative allosteric modulation of rat GluN1/GluN2C expressed in Xenopus laevis oocytes assessed as inhibition of L-glutamate/glycine-induced current response at holding potential -60 mV by two-electrode voltage clamp method; type: cell-based; summary of the method: as §2
[13] = molecular target: T1, Glutamate NMDA receptor; Grin1/Grin2c (Rattus norvegicus); assay: Negative allosteric modulation of rat GluN1/GluN2C expressed in Xenopus laevis oocytes assessed as inhibition of L-glutamate/glycine-induced current response at holding potential -60 mV by two-electrode voltage clamp method relative to untreated control; type: cell-based; set-up: concentration or dose not given beside the values; summary of the method: as §2
[14] = molecular target: T5, Ionotropic glutamate receptor NMDA 1/2D (Rattus norvegicus, UniProt P35439+Q62645); assay: Negative allosteric modulation of rat GluN1/GluN2D expressed in Xenopus laevis oocytes assessed as inhibition of L-glutamate/glycine-induced current response at holding potential -60 mV by two-electrode voltage clamp method; type: cell-based; summary of the method: as §2
[15] = molecular target: Ionotropic glutamate receptor NMDA 1/2D (Rattus norvegicus) (UniProt P35439+Q62645); assay: Negative allosteric modulation of rat GluN1/GluN2D expressed in Xenopus laevis oocytes assessed as inhibition of L-glutamate/glycine-induced current response at holding potential -60 mV by two-electrode voltage clamp method relative to untreated control; type: cell-based; set-up: concentration or dose not given beside the values; summary of the method: as §2
[16] = molecular target: T2, Glutamate NMDA receptor; Grin1/Grin2a; assay: Positive allosteric modulation of rat GluN1/GluN2A expressed in Xenopus laevis oocytes assessed as potentiation of L-glutamate/glycine-induced current response at holding potential -60 mV by two-electrode voltage clamp method; type: cell-based; summary of the method: as §2
[17] = molecular target: T3, Glutamate NMDA receptor; Grin1/Grin2b; assay: Positive allosteric modulation of rat GluN1/GluN2B expressed in Xenopus laevis oocytes assessed as potentiation of L-glutamate/glycine-induced current response at holding potential -60 mV by two-electrode voltage clamp method; type: cell-based; summary of the method: as §2
[18] = molecular target: T4, Glutamate NMDA receptor; Grin1/Grin2c; assay: Positive allosteric modulation of rat GluN1/GluN2C expressed in Xenopus laevis oocytes assessed as potentiation of L-glutamate/glycine-induced current response at holding potential -60 mV by two-electrode voltage clamp method; type: cell-based; summary of the method: as §2
[19] = molecular target: T5, Ionotropic glutamate receptor NMDA 1/2D; assay: Positive allosteric modulation of rat GluN1/GluN2D expressed in Xenopus laevis oocytes assessed as potentiation of L-glutamate/glycine-induced current response at holding potential -60 mV by two-electrode voltage clamp method; type: cell-based; summary of the method: as §2
[20] = molecular target: Glutamate receptor ionotropic, NMDA 2A (Rattus norvegicus) (UniProt Q00959); assay: Agonist activity at rat GluN2A expressed in Xenopus laevis oocytes assessed effect on current response at holding potential -60 mV by two-electrode voltage clamp method relative to L-glutamate/glycine; type: cell-based; summary of the method: as §1
[21] = molecular target: Glutamate receptor ionotropic, NMDA 2B (Rattus norvegicus) (UniProt Q00960); assay: Agonist activity at rat GluN2B expressed in Xenopus laevis oocytes assessed as effect on current response at holding potential -60 mV by two-electrode voltage clamp method relative to L-glutamate/glycine; type: cell-based; summary of the method: as §1
[22] = molecular target: Glutamate receptor ionotropic, NMDA 2C (Rattus norvegicus) (UniProt Q00961); assay: Agonist activity at rat GluN2C expressed in Xenopus laevis oocytes assessed effect on current response at holding potential -60 mV by two-electrode voltage clamp method relative to L-glutamate/glycine; type: cell-based; summary of the method: as §1
[23] = molecular target: Glutamate receptor ionotropic, NMDA 2D (Rattus norvegicus) (UniProt Q62645); assay: Agonist activity at rat GluN2D expressed in Xenopus laevis oocytes assessed as effect on current response at holding potential -60 mV by two-electrode voltage clamp method relative to L-glutamate/glycine; type: cell-based; summary of the method: as §1
[24] = molecular target: Glutamate receptor ionotropic, NMDA 2A (Rattus norvegicus) (UniProt Q00959); assay: Positive allosteric modulation of rat GluN2A expressed in Xenopus laevis oocytes assessed as potentiation of L-glutamate/glycine-induced current response at holding potential -60 mV by two-electrode voltage clamp method relative to L-glutamate/glycine; type: cell-based; set-up: concentration or dose not given beside the values; summary of the method: as §2
[25] = molecular target: Glutamate receptor ionotropic, NMDA 2B (Rattus norvegicus) (UniProt Q00960); assay: Positive allosteric modulation of rat GluN2B expressed in Xenopus laevis oocytes assessed as potentiation of L-glutamate/glycine-induced current response at holding potential -60 mV by two-electrode voltage clamp method relative to L-glutamate/glycine; type: cell-based; summary of the method: as §2
[26] = molecular target: Glutamate receptor ionotropic, NMDA 2C (Rattus norvegicus) (UniProt Q00961); assay: Positive allosteric modulation of rat GluN2C expressed in Xenopus laevis oocytes assessed as potentiation of L-glutamate/glycine-induced current response at holding potential -60 mV by two-electrode voltage clamp method relative to L-glutamate/glycine; type: cell-based; set-up: concentration or dose not given beside the values; summary of the method: as §2
[27] = molecular target: Glutamate receptor ionotropic, NMDA 2D (Rattus norvegicus) (UniProt Q62645); assay: Positive allosteric modulation of rat GluN2D expressed in Xenopus laevis oocytes assessed as potentiation of L-glutamate/glycine-induced current response at holding potential -60 mV by two-electrode voltage clamp method relative to L-glutamate/glycine; type: cell-based; set-up: concentration or dose not given beside the values; summary of the method: as §2

Activity [1] [%]	Activity [2] [%]	Activity [3] [%]	Activity [4] [%]	solubility [7]	pIC50 [8]	Activity [9] [%]	pIC50 [10]	Activity [11] [%]	pIC50 [12]	Activity [13] [%]	pIC50 [14]	Activity [15] [%]	pEC50 [16]	pEC50 [18]	pEC50 [19]	Activity [20]	Activity [21]	Activity [22]	Activity [23]	SMILES	other results
80.5	56.1	35.1	26.8	Soluble	5.22	30.5	4.49	61.3	5.09	80.1	5.54	79.7								O=C(O)c1cc2cc(/C=C/c3ccccc3[N+](=O)[O-])ccc2cc1O	Activity [5]: Active; Activity [6]: Active
47.4	53.2	43.3	34.4	Soluble	5.24	54.1	4.95	48.4	5.19	55.9	5.54	72.3								O=C(O)c1cc2cc(/C=C/c3ccc([N+](=O)[O-])cc3)ccc2cc1O	
281	225	337	317	Soluble									4.40	4.44	4.51	inactive	inactive	inactive	inactive	CC(C)CCC(C)c1ccc2cc(C(=O)O)ccc2c1 (racemic)	pEC50 [17]: 4.60; Activity [24]: 277%; Activity [25]: 192%; Activity [26]: 263%; Activity [27]: 240%
28.4	49.9	26.1	26.1	Soluble	4.96	71.5	4.01	56.8	4.38	106	4.30	98.6								O=C(O)c1cc2cc(-c3ccccc3)ccc2cc1O	
171	171	192	207	Soluble									4.55	4.43	4.54	inactive	inactive	inactive	inactive	CC(C)CCCc1ccc2cc(C(=O)O)ccc2c1	pEC50 [17]: 4.46; Activity [24]: 68.6%; Activity [25]: 102%; Activity [26]: 117%; Activity [27]: 88.4%
131	102	126	110	Soluble									4.57	3.95	4.21	inactive	inactive	inactive	inactive	CCCCCc1ccc2cc(C(=O)O)ccc2c1	Activity [24]: 39%; Activity [26]: 42.7%; Activity [27]: 17.3%
136	175	171	161	Soluble									5.12	4.65	4.46	inactive	inactive	inactive	inactive	O=C(O)c1ccc2cc(CCCC3CCCC3)ccc2c1	pEC50 [17]: 4.57; Activity [24]: 38.4%; Activity [25]: 61.9%; Activity [26]: 105%; Activity [27]: 65.6%
163	265	349	310	Soluble									3.94	4.58	4.14	inactive	inactive	inactive	inactive	C=C(CCC(C)C)c1ccc2cc(C(=O)O)ccc2c1	pEC50 [17]: 3.93; Activity [24]: 230%; Activity [25]: 417%; Activity [26]: 137%; Activity [27]: 277%
50.5	28.8	24.4	30.7	Soluble	5.01	49.7	5.04	66.3	5.10	74.4	5.85	70								O=C(O)c1cc2cc(/C=C/c3cccc([N+](=O)[O-])c3)ccc2cc1O	
32.7	7.3	21.7	11.3	Soluble	4.75	83.2	5.12	93.9	4.86	86.3	5.07	93.6								O=C(O)c1cc2cc(/C=C/c3ccccc3)ccc2cc1O	
89	84	76	85	Soluble												inactive	inactive	inactive	inactive	CCCCCc1ccc2cc(CO)ccc2c1	
104	78	118	85	Soluble												inactive	inactive	inactive	inactive	CC(C)CC(Cc1ccc2cc(C(=O)O)ccc2c1)C(=O)O (racemic)	
